The source made the active and inactive calls. No cut-off for these calls is given here.
Assays:
[1] = target: Glyceraldehyde-3-phosphate dehydrogenase (Homo sapiens) (UniProt P04406); assay: Inhibition of human GAPDH assessed as ratio of kinact to Ki by Kitz-Wilson double-reciprocal plot at pH 7.4
[2] = target: Glyceraldehyde-3-phosphate dehydrogenase (Plasmodium falciparum) (UniProt Q8T6B1); assay: Inhibition of recombinant Plasmodium falciparum GAPDH expressed in Escherichia coli by time course assay
Glyceraldehyde-3-phosphate dehydrogenase (Plasmodium falciparum), sequence (Q8T6B1 as listed by the source): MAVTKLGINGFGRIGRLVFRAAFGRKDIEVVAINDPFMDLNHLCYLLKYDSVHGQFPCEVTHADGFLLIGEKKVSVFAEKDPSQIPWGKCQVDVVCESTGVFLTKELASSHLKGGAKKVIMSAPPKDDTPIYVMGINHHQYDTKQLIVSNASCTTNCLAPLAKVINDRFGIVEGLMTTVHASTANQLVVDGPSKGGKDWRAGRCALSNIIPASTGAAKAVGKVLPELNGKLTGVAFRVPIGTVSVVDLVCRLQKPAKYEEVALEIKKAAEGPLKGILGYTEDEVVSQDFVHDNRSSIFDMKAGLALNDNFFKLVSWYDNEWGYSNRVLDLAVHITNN
Method in brief: (§1)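 Pf GAPDH incubated with inhibitor, aliquots withdrawn over time for activity assay; control enzyme kept without inhibitor under the same conditions. Activity normalized to the inhibitor-free value. Time courses fitted to a sum of two exponential decays. kobs obtained by fitting residual activity versus incubation time to a mechanism-based inhibition equation (kinact, Ki). Duplicates.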

[3] = target: Glyceraldehyde-3-phosphate dehydrogenase (Plasmodium falciparum) (UniProt Q8T6B1); assay: Inhibition of unmodified recombinant Plasmodium falciparum GAPDH at 200 uM measured after overnight incubation by mass spectroscopy in presence of trypsin
Method in brief: (§2)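 Pf GAPDH incubated overnight with inhibitor at 200 μM. MALDI-TOF on undigested protein (double-layer CHCA matrix) or on tryptic digests (thin-layer CHCA), with MS/MS. Cys alkylation checked by 1 h treatment of 20 μM enzyme with 10-fold excess iodoacetamide before analysis.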

[4] = target: Glyceraldehyde-3-phosphate dehydrogenase (Plasmodium falciparum) (UniProt Q8T6B1); assay: Inhibition of recombinant Plasmodium falciparum GAPDH expressed in Escherichia coli at 50 to 200 uM by time course assay; conditions: TDE = time-dependent effect; method in brief: as §1
[5] = target: Glyceraldehyde-3-phosphate dehydrogenase (Plasmodium falciparum) (UniProt Q8T6B1); assay: Inhibition of undigested recombinant Plasmodium falciparum GAPDH at 200 uM measured after overnight incubation by mass spectroscopy; method in brief: as §2
[6] = target: Glyceraldehyde-3-phosphate dehydrogenase (Plasmodium falciparum) (UniProt Q8T6B1); assay: Inhibition of recombinant Plasmodium falciparum GAPDH expressed in Escherichia coli assessed as ratio of kinact to Ki by Kitz-Wilson double-reciprocal plot; method in brief: as §1
[7] = target: Glyceraldehyde-3-phosphate dehydrogenase (Plasmodium falciparum) (UniProt Q8T6B1); assay: Irreversible inhibition of recombinant Plasmodium falciparum GAPDH expressed in Escherichia coli by time course assay
Method in brief: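 Pf GAPDH was incubated with inhibitor at 50–300 μM, and enzyme activity was assayed over the incubation time. Activity was normalized to the same enzyme kept under identical conditions without inhibitor. Residual-activity time courses were fitted to a sum of two exponential decays. kobs was obtained by fitting the mechanism-based inhibition equation, giving kinact and Ki. Experiments were done in duplicate.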

[8] = target: Glyceraldehyde-3-phosphate dehydrogenase (Plasmodium falciparum) (UniProt Q8T6B1); assay: Inhibition of recombinant Plasmodium falciparum GAPDH expressed in Escherichia coli by UV-vis spectroscopy
Method in brief: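 Enzyme at 400 μM incubated with inhibitor. Absorption spectra recorded until reaction completion to follow loss of the Racker band.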

[9] = target: Glyceraldehyde-3-phosphate dehydrogenase (Plasmodium falciparum) (UniProt Q8T6B1); assay: Inhibition of recombinant Plasmodium falciparum GAPDH expressed in Escherichia coli at 50 to 300 uM by time course assay; method in brief: as §1

Glyceraldehyde-3-phosphate dehydrogenase (Homo sapiens), sequence (P04406 2-335 limits assumed): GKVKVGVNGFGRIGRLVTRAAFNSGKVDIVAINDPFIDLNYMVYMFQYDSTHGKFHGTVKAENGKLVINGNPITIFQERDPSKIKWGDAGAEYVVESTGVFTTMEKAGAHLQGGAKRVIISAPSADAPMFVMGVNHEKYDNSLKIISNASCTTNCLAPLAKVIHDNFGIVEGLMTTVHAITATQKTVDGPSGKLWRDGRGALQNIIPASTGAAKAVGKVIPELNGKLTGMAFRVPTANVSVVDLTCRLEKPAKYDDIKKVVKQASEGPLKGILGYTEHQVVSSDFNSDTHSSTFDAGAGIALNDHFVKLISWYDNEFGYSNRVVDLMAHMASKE

| SMILES | Ratio [1] [M⁻¹ s⁻¹] | inhibition [2] | inhibition [3] | inhibition [4] | inhibition [5] | Ratio [6] [M⁻¹ s⁻¹] | inhibition [7] | inhibition [8] | inhibition [9] |
| --- | --- | --- | --- | --- | --- | --- | --- | --- | --- |
| C=CC(N)=O | 0.053 | – | – | – | – | – | – | – | – |
| C=CC=O | 297 | – | – | – | – | – | – | – | – |
| COC(=O)[C@@H](N)[C@@H]1CC(Br)=NO1 | – | Dose-dependent effect | Active | tde | Active | 10.7 | – | – | – |
| N[C@H](C(=O)O)[C@@H]1CC(Br)=NO1 | – | Dose-dependent effect | – | tde | – | 0.7 | Active | – | – |
| N[C@H](C(=O)O)[C@@H]1CC(Cl)=NO1 | – | Dose-dependent effect | – | tde | – | – | Active | – | – |
| N[C@H](C(=O)OCc1ccccc1)[C@@H]1CC(Br)=NO1 | – | Dose-dependent effect | – | tde | Active | 6.6 | – | – | – |
| O=C(N[C@H](C(=O)O)[C@@H]1CC(Br)=NO1)OCc1ccccc1 | – | Dose-dependent effect | Active | tde | – | 2.6 | – | – | – |
| BrC1=NOC(c2ccccc2)C1 (racemic) | – | Dose-dependent effect | – | tde | – | 10.3 | Active | Active | – |
| BrC1=NOC(c2ccncc2)C1 (racemic) | – | Dose-dependent effect | – | tde | – | 0.47 | – | – | – |
| CC(C)(C)OC(=O)N1CC2ON=C(Br)C2C1 (racemic) | – | Dose-dependent effect | – | tde | – | 4.8 | – | – | – |
| CC(C)(C)OC(=O)NCC1CC(Br)=NO1 (racemic) | – | Dose-dependent effect | – | – | Active | 2.9 | – | – | Active |
| ClC1=NOC(c2ccccc2)C1 (racemic) | – | Dose-dependent effect | – | tde | – | – | Active | – | – |
| O=C(O)CC1CC(Br)=NO1 (racemic) | – | Dose-dependent effect | – | tde | – | 0.7 | – | – | – |
| Oc1ccc(C2CC(Br)=NO2)cc1 (racemic) | – | Dose-dependent effect | – | tde | – | 3.1 | – | – | – |
